# Compound activity (PubChem BioAssay)
# SIAE inh = human SIAE inhibitors, primary screen, biochemical, fluorescence polarization, FP-Rh probe, 1536-well HTS | SIAE FP-Rh probe binding | inhibition, % at 9.66 µM | hit rate 0.69% among 370,000 | Sialate O-acetylesterase (Homo sapiens), Q9HAT2;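 active = inhibition above a cutoff: mean of compounds within the control limits plus 3 SD of those, cut at about 17% in these data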;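 also: 0% = plate median of compound wells and 100% = probe without SIAE protein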
# LEDGF integ inh = blockers of LEDGF/p75-dependent integrase strand transfer – biochemical, TR-FRET, high throughput, primary screen; TR-FRET IN-LEDGF/p75 DNA integration, Eu/Cy5; inhibition, % at 3.7 µM; hit rate 0.64% among 370,000; HIV-1 integrase (with human LEDGF/p75);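 active = inhibition above the screen-wide mean plus 3 SD, cut at about 13% in these data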;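 also: signal is the Cy5 over europium emission ratio at 671 and 618 nm; 0% = plate median of compound wells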
# TDP2 absorb = human TDP2 enzyme inhibitors, primary screen, biochemical, epi absorbance, recombinant enzyme; T5PNP hydrolysis, p-nitrophenol absorbance 415 nm; inhibition, % at 12.8 µM; hit rate 0.34% among 370,000;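 active = inhibition above the mean of all tested compounds plus 3 SD, set per campaign, cut at about 25% in these data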;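 also: 0% = DMSO with enzyme and 100% = buffer with substrate but no TDP2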
#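 Incubation: 2 h at 37 °C; Test system: recombinant human TDP2; Quantity: enzyme 120 nM; Read-out basis: percent inhibition; Medium: 50 mM Tris-HCl pH 7.5 with Mg2+, KCl, DTT, BSA; Repeats: single replicate; Compound: 12.8 µM single point, 1% DMSO; Signal: epi absorbance; Reagent: 5 mM T5PNP chromogenic substrate; Benchmarks: no-enzyme high, DMSO-plus-enzyme low.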
# mABHD4 FP = ABHD4 inhibitors, primary screen, biochemical, fluorescence polarization, mouse. (Lyso)-N-acylphosphatidylethanolamine lipase (Mus musculus), Q8VD66. purified mABHD4, FP-Rh probe fluorescence polarization. AID 720543, 2013. inhibition, % at 8.92 µM. hit rate 0.54% among 370,000;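 active = inhibition exceeding the mean over every tested compound plus 3 SD, cut at about 30% in these data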;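 also: 0% = plate median of compound wells and 100% = S159A mutant with DMSO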
#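 Doses – 8.92 µM, single dose · Material – wild-type mouse ABHD4 protein · Replication – single well per compound (singlicate) · Measure – percent inhibition of probe binding, normalized to plate controls · Schedule – 45 min compound pre-incubation plus 60 min probe step, 25 °C · Detection – fluorescence polarization with parallel and perpendicular emission, 525/598 nm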
# HTRA1 inhibitor = HTRA1 serine protease inhibitors, primary screen, biochemical, fluorescence polarization, HTS. hit rate 0.5% among 340,000. recombinant HTRA1, FP-rhodamine activity-based probe. AID 504803, 2011. inhibition, % at 5.96 µM. Q92743; in the data active = inhibition above about 36%;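 also: 0% = enzyme with DMSO and 100% = wells lacking enzyme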
# Target sequence (Q92743 whole entry, looked up): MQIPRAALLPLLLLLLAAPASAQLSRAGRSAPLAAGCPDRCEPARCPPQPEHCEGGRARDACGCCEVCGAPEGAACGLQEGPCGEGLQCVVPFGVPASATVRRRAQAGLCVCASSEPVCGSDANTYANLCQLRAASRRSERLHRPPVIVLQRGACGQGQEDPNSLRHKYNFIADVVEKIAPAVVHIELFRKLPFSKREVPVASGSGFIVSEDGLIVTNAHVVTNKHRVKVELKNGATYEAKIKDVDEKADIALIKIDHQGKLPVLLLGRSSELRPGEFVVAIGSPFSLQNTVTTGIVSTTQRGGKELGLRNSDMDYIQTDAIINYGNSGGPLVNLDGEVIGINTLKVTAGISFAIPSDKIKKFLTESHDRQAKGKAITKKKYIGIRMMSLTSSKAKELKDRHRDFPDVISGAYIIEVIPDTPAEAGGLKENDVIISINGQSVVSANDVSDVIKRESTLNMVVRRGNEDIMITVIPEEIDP
# TCR CD3 inh = inhibitors of human TCR-CD3 interaction, primary screen, biochemical, fluorescence, TAMRA-labeled TCR probe. inhibition, % at 9.4 µM. hit rate 0.37% among 360,000. AID 651800, 2012; in the data active = inhibition above about 19%;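 also: recombinant mutant TCR 2C K166C tagged with TAMRA read by polarization; 0% = receptor in buffer alone and 100% = receptor with positive control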
# TDP2 inh conf = human TDP2 enzyme inhibitors, retest, confirmation, biochemical, epi absorbance, recombinant enzyme; shares compounds with TDP2 absorb; absorbance read-out; AID 743263, 2014; hit rate 22% among 1,100; inhibition, % at 12.8 µM; in the data active = inhibition above about 25%;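 also: 0% = vehicle with enzyme and 100% = no enzyme buffer only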
# IN multimer act = HIV-1 IN multimer formation enhancers, counter-screen for LEDGF/p75 integration inhibitor project, biochemical, TR-FRET. activation, % at 7.7 µM. TR-FRET HIV-1 integrase multimerization. shares compounds with LEDGF integ inh. AID 1053131, 2014. hit rate 17% among 2,000; in the data active = activation above about 8.9%
# TRFRET interf = TR-FRET optical interference artefacts, confirmation, artefact control for LEDGF/p75-dependent integration inhibitor project, biochemical, HIV-1 IN multimerization | AID 1053135, 2014 | inhibition, % at 7.7 µM | shares compounds with LEDGF integ inh | TR-FRET optical interference counterscreen | 2,000 tested, under 10 active;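 active = inhibition above the mean over all tested compounds plus 3 SD, which no compound reached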;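 also: 0% = integrase with antibodies and DMSO and 100% = antibodies without integrase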
# LEDGF integ conf = inhibitors of HIV-1 IN-LEDGF/p75 DNA integration, confirmation, biochemical, TR-FRET | shares compounds with LEDGF integ inh | TR-FRET LEDGF/p75-dependent HIV-1 integration | inhibition, % at 3.7 µM | hit rate 36% among 2,000 | AID 1053136, 2014; in the data active = inhibition above about 14%
# * hit, by the source's call; nt = not tested or not shown; ! = repeats disagree. Hits are enriched below; roughly 2.2% of the tested compounds scored in any of these assays.
SMILES,SIAE inh,LEDGF integ inh,TDP2 absorb,mABHD4 FP,HTRA1 inhibitor,TCR CD3 inh,TDP2 inh conf,IN multimer act,TRFRET interf,LEDGF integ conf
COc1cccc(C(C(=O)NC(C)(C)C)N(Cc2ccc(C)cc2)C(=O)CCC(=O)Nc2cc(C)on2)c1OC (configuration not stated),-2,0,31*,7,-17,3,-8,nt,nt,nt
CCn1c(/C=C/N(C(C)=O)c2ccccc2)[n+](CC)c2ccc(Cl)cc21,6,0,2,2,0,5,nt,nt,nt,nt
O=C1C=C(O)c2cccc(O)c2C1=O,12,22*,32*,41*,22,5,13,8,-29,14*
COC(=O)c1cc(C)nc2c1C(=O)C(=O)C=C2N1CCOCC1,13,38*,87*,11,30,-4,89*,1,-4,78*
Nc1nc2c(-c3ccc([N+](=O)[O-])cc3)nnn2c2ccccc12,-6,0,0,0,nt,4,nt,nt,nt,nt
C=CCN(CC=C)C(=S)Nc1ccc2nsnc2c1,-1,58*,72*,-2,-1,-6,59*,0,1,-3
S=C(Nc1ccccc1)Nc1ccccn1,4,-3,7,-3,0,2,nt,nt,nt,nt
O=C(CCCN1C(=O)/C(=C/c2ccccc2Cl)SC1=S)NCCCN1CCOCC1,-4,-7,-12,-52,-15,-40,nt,nt,nt,nt
COc1cccc(/C=N/NC(=O)CNC(=O)COc2ccccc2)c1O,4,0,4,-1,4,0,nt,nt,nt,nt
Cc1ccccc1-c1cc2c(nn1)-c1ccccc1C2=O,3,61*,63*,8,3,-3,50*,0,1,40*
O=C(CSc1ccc(-c2ccccn2)nn1)Nc1cccc(F)c1,-3,-1,10,1,19,0,nt,nt,nt,nt
CC(=O)C1=C(C)OC2(O)c3ccccc3C(=O)C12O (configuration not stated),0,0,57*,14,nt,-4,61*,nt,nt,nt
O=C1c2ccccc2C(=O)c2c([N+](=O)[O-])ccc(O)c21,0,-2,5,10,36,-7,nt,nt,nt,nt
CCN(CC)c1ccc(NC(=S)Nc2ccc(F)cc2)cc1,-3,4,17,26,21,2,nt,nt,nt,nt
N#CCCn1[nH]c(-c2ccccc2)cc1=O,11,27*,85*,4,-1,-7,11,7,-23,6
Nn1cnnc1N/N=C/c1ccc(Cl)cc1Cl,-1,48*,73*,2,0,-7,-7,1,-2,-2
N#CC1=C(N)OC2=C(C(=O)CCC2)C1c1ccccc1 (configuration not stated),3,2,15,0,3,0,nt,nt,nt,nt
COc1ccccc1C1c2c(ncn(-c3ccccc3)c2=N)Oc2ccc3ccccc3c21 (configuration not stated),-11,5,-7,-17,nt,nt,nt,nt,nt,nt
